Here are results for 24 compounds from ChEMBL document CHEMBL1135896, “Synthesis and notable antimalarial activity of acyclic peroxides, L-(alkyldioxy)-L-(methyldioxy)cyclododecanes” (J Med Chem, 2002).

What is called EC50 is the concentration at which the effect is half-maximal. Read a low EC50 as greater potency. One may read the ED50 as the dose that gives a 50% effect, or the effect in half of the subjects. A higher ED50 goes with weaker potency.

The subject of assay [1] is FM3A. In words: Mammalian cell cytotoxicity assessed against mouse mammary tumor FM3A cells. It counts as functional, cell-based. Put shortly:
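Mouse mammary tumor FM3A cells in culture used as a mammalian cytotoxicity control; EC50 determined by a previously reported protocol. Selectivity is the mean EC50 for FM3A cells divided by the mean EC50 for P. falciparum.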

The test system of a further assay is Plasmodium falciparum. The assay can be described thus: (§1) In vitro antimalarial activity against Plasmodium falciparum. It counts as functional, organism-based.
Assay [2] deals with FM3A. Described as §1. It counts as functional.
Assay [3] has as its system Mus musculus. In words: In vivo 50% effective dose tested against Plasmodium berghei NK65 infected mice (Mus musculus), after intraperitoneal administration. It counts as functional. The note with it: ip. Put shortly:
(§2)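 Mice infected with P. berghei, in groups of five, were given the compounds intraperitoneally in olive oil at various concentrations. Dosing was once daily on days 0–3. Parasitemia was determined on day 4, and ED values were derived by a previously reported protocol.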

For assay [4], the system named is Mus musculus. The assay can be described thus: In vivo 50% effective dose tested against Plasmodium berghei NK65 infected mice (Mus musculus), after oral administration. It counts as functional. Put shortly:
(§3)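 Mice infected with P. berghei, in groups of five, were given the compounds orally in olive oil at various concentrations. Dosing was once daily on days 0–3. Parasitemia was determined on day 4, and ED values were derived by a previously reported protocol.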

Assay [5] concerns Mus musculus. The assay can be described thus: In vivo 90% effective dose tested against Plasmodium berghei NK65 infected mice (Mus musculus), after intraperitoneal administration. It counts as functional. To be noted: ip. Put shortly: as §2
Assay [6] relates to Mus musculus. The assay can be described thus: In vivo 90% effective dose tested against Plasmodium berghei NK65 infected mice (Mus musculus), after oral administration. It counts as functional. Put shortly: as §3
Assay [7] has as its system Mus musculus. In words: In vivo […] effective dose tested against Plasmodium berghei NK 65 infected mice (Mus musculus), after intraperitoneal administration. It counts as functional. The note with it: ip. Put shortly: as §2

With `COOC1(OOCCC(=O)O)CCCCCCCCCCC1`, the EC50 in the assay with FM3A [1] worked out at 450 nM; in the assay with Plasmodium falciparum, 5000 nM.
As for `C=CCCOOC1(OOC)CCCCCCCCCCC1`, the EC50 with FM3A [1] is 6000 nM; with Plasmodium falciparum, 380 nM. In the assay with FM3A [2], the Selectivity ratio is given as 16.
In the case of `COOC1(OOC)CCCCCCCCCCC1`, the values for the EC50 with FM3A [1] and with Plasmodium falciparum were 1500 nM and 86 nM, respectively. The ED50 in the assay with Mus musculus [3] turned out to be 13 mg/kg; in the assay with Mus musculus [4] it was 30 mg/kg. Further, the ED90 is 20 mg/kg with Mus musculus [5] and 60 mg/kg in the assay on Mus musculus [6]. Further, the Selectivity ratio in the assay on FM3A [2] is recorded as 17.
For `CCCOOC1(OC)CCCCCCCCCCC1`, the values for the EC50 with FM3A [1] and in the assay on Plasmodium falciparum were above 37000 nM and 620 nM, respectively. Moreover, the Selectivity ratio in the assay with FM3A [2] is reported as above 60.
Take `CCCCOOC1(OOCCCC)CCCCCCCCCCC1`: the values for the 50% effective concentration (EC50) in the assay on FM3A [1] and in the assay on Plasmodium falciparum were 8500 nM and 2100 nM, respectively. Moreover, the Selectivity ratio with FM3A [2] came out at 4.
For the compound `COOC1(OOCCCCCC(=O)O)CCCCCCCCCCC1`, the EC50 in the assay on FM3A [1] is 14000 nM; with Plasmodium falciparum, 270 nM. The Selectivity ratio in the assay on FM3A [2] is reported as 52.
As to `COOC1(OOCCCCCCI)CCCCCCCCCCC1`, the 50% effective concentration (EC50) worked out at 86000 nM with FM3A [1] and 740 nM in the assay on Plasmodium falciparum. In addition, the Selectivity ratio in the assay with FM3A [2] was 116.
As to `C[C@@H]1CC[C@H]2[C@@H](C)C(=O)O[C@@H]3O[C@@]4(C)CC[C@@H]1[C@]32OO4` [ARTEMISININ], the ED50 in the assay with Mus musculus [3] amounted to 5.4 mg/kg; with Mus musculus [4], 13 mg/kg. Further, the values for the ED90 in the assay on Mus musculus [5] and in the assay with Mus musculus [6] were 32 mg/kg and 89 mg/kg, respectively. For the same compound, the Selectivity ratio in the assay on FM3A [2] stood at 1000.
On to `COOC1(OOCCCCCCO)CCCCCCCCCCC1`, for which the figures for the 50% effective concentration (EC50) in the assay on FM3A [1] and in the assay with Plasmodium falciparum were 1600 nM and 72 nM, respectively. Also, the ED50 in the assay with Mus musculus [3] was 30 mg/kg. In the assay on Mus musculus [5], this compound gave an ED90 of 60 mg/kg. Further, in the assay on FM3A [2], the Selectivity ratio stood at 22.
As for `COOC1(OOCCCCCCOC2CCOCC2)CCCCCCCCCCC1`, the EC50 in the assay with FM3A [1] is 7600 nM; in the assay on Plasmodium falciparum, 900 nM. Also, the Selectivity ratio in the assay on FM3A [2] was found to be 8.
Consider `COOC1(OC)CCCCCCCCCCC1`, for which the results for the EC50 in the assay on FM3A [1] and in the assay on Plasmodium falciparum were 19000 nM and 80 nM, respectively. Also, the 50% effective dose (ED50) in the assay with Mus musculus [3] stood at 30 mg/kg. This compound registered an ED90 with Mus musculus [5] of 68 mg/kg. Moreover, the Selectivity ratio in the assay on FM3A [2] came to 238.
As to `C=CCOOC1(OOCC=C)CCCCCCCCCCC1`, the values for the 50% effective concentration (EC50) in the assay with FM3A [1] and in the assay on Plasmodium falciparum were 14000 nM and 1600 nM, respectively. For the same compound, the Selectivity ratio in the assay on FM3A [2] is 9.
As for `C=C(C)COOC(CCCC)(CCCC)OOC`, the values for the half-maximal effective concentration (EC50) in the assay with FM3A [1] and with Plasmodium falciparum were 15000 nM and 1600 nM, respectively. Moreover, the Selectivity ratio with FM3A [2] was found to be 9.
Take `CCCCOOC1(OOC)CCCCCCCCCCC1`: the concentration giving a half-maximal response (EC50) was found to be 20000 nM with FM3A [1] and 220 nM with Plasmodium falciparum. Moreover, it took a dose of 35 mg/kg to reach the 50% effect level in the assay with Mus musculus [3] (ED50). Further, the ED90 with Mus musculus [5] is 80 mg/kg. For the same compound, in the assay with FM3A [2], the Selectivity ratio was determined as 91.
Regarding `CCOOC1(OOCC)CCCCCCCCCCC1`, the EC50 was found to be 10000 nM in the assay on FM3A [1] and 200 nM in the assay on Plasmodium falciparum. The median effective dose (ED50) in the assay on Mus musculus [3] is 41 mg/kg; in the assay with Mus musculus [7], 64 mg/kg. For the same compound, the Selectivity ratio in the assay on FM3A [2] is given as 50.
As for `CCCOOC1(OOCCC)CCCCCCCCCCC1`, the figures for the half-maximal effective concentration (EC50) in the assay on FM3A [1] and in the assay on Plasmodium falciparum were 12000 nM and 1800 nM, respectively. Also, the Selectivity ratio in the assay on FM3A [2] stood at 7.
For `CCCCC(CCCC)(OC)OOCC` the same measures were above 48000 nM, 8600 nM and above 6.
For `COOC1(OOCCC(=O)OC)CCCCCCCCCCC1` the same measures were 1400 nM, 230 nM and 6.
For `C=C(C)COOC1(OOCC(=C)C)CCCCCCCCCCC1` the same measures were 38000 nM, 1500 nM and 25.
With `COOC1(OOCCCc2ccccc2)CCCCCCCCCCC1`, the EC50 with FM3A [1] was determined as 34000 nM; in the assay with Plasmodium falciparum, 1000 nM. For the same compound, the Selectivity ratio in the assay on FM3A [2] turned out to be 34.
For `CCOC(C)OOC1(OOC)CCCCCCCCCCC1` (stereo unspecified) the same measures were 12000 nM, 290 nM and 41.
For `C=C(C)COOC1(OOC)CCCCCCCCCCC1` the same measures were 17000 nM, 1300 nM and 13.
As to `CCOOC1(OC)CCCCCCCCCCC1`, the 50% effective concentration (EC50) was determined as 26000 nM in the assay with FM3A [1] and 230 nM with Plasmodium falciparum. The 50% effective dose (ED50) in the assay on Mus musculus [3] is above 100 mg/kg. In the assay with FM3A [2], the Selectivity ratio is on record as 113.
For `COOC1(OOC(C)(C)OC)CCCCCCCCCCC1`, the EC50 in the assay on FM3A [1] is 7300 nM; in the assay on Plasmodium falciparum, 240 nM. For the same compound, the Selectivity ratio in the assay on FM3A [2] is recorded as 30.
